# The source made the active and inactive calls. No cut-off for these calls is given here.
# What was measured:
# [1] = target: T1, Kinesin-like protein Klp61F (Drosophila melanogaster) (UniProt P46863); assay: Inhibition of Drosophila melanogaster Klp61F in S2 cells at 100 uM up to 7 hrs by immunofluorescence analysis; type: cell-based
# T1 sequence (whole entry): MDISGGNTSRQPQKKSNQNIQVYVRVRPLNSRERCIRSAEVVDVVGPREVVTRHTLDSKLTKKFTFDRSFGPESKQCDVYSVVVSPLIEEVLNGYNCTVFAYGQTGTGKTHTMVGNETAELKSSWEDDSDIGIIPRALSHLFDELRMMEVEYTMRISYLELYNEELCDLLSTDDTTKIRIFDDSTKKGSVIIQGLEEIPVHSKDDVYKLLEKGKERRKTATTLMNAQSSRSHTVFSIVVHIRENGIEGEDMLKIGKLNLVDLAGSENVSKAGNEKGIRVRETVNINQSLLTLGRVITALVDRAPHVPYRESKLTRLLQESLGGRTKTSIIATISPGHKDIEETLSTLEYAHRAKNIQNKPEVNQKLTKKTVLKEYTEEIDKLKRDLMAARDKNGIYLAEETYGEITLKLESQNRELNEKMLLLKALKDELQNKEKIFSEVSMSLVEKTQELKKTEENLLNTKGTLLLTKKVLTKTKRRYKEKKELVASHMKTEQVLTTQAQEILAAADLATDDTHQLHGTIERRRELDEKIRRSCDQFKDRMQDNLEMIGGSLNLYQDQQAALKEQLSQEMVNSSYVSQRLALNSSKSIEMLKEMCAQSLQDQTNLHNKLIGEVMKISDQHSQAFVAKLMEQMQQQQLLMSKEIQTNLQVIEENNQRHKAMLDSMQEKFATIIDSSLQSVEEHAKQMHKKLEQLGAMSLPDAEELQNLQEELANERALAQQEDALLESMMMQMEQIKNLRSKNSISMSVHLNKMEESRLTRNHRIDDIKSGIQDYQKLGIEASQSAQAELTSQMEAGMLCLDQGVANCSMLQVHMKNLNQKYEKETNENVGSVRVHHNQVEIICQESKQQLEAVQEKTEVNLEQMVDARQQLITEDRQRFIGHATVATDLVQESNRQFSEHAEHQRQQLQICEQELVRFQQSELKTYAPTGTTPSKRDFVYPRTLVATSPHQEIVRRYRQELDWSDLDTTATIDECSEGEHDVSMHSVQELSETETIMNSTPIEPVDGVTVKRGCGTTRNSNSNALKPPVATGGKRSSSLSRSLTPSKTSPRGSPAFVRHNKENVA
# How it was run: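 Drosophila S2 cells were exposed to compound over a three-log concentration range up to 100 μM, with treatments extending up to 7 h. Bipolar spindle formation was scored by immunofluorescence.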
# OVCAR-5 = assay: Growth inhibition of human OVCAR5 cells; type: functional
# HeLa [2] = assay: Induction of KSP depletion in human HeLa cells after 4 hrs by immunofluorescence analysis; type: functional, cell-based
# How it was run: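 HeLa cells were treated 4 h across a concentration series of compound in DMSO, then fixed in 100% MeOH at −20 °C. They were probed overnight at 4 °C with mouse anti-KSP and rabbit anti-EB1 to mark microtubules, with Alexa Fluor secondaries and DNA counterstain. KSP (green channel) images were taken at equivalent exposure times.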
# [3] = Inhibition of bipolar spindle formation in Strongylocentrotus purpuratus eggs; type: functional, Egg
# How it was run: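 S. purpuratus eggs (gametes released with 0.5M KCl) were fertilized in artificial seawater with 2 mM 3-amino triazole and stripped of envelopes 20 min post-fertilization. They were then cultured with 0.1% DMSO or inhibitor at 100 nM–100 μM, fixed at first mitosis and stained for microtubules and DNA. 100 cells per condition were scored for bipolar spindles to derive EC50.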
# NCI-H226 = assay: Growth inhibition of human NCI-H226 cells; type: functional
# SK-OV-3 [4] = assay: Growth inhibition of human SKOV3 cells; type: functional
# UO-31 = assay: Growth inhibition of human UO31 cells; type: functional
# SK-MEL-28 = assay: Growth inhibition of human SK-MEL-28 cells; type: functional
# UACC-62 = assay: Growth inhibition of human UACC62 cells; type: functional
# SK-MEL-5 = assay: Growth inhibition of human SK-MEL-5 cells; type: functional
# HCC 2998 = assay: Growth inhibition of human HCC2998 cells; type: functional
# HL-60(TB) = assay: Growth inhibition of human HL-60(TB) cells; type: functional
# NCI-H322M = assay: Growth inhibition of human NCI-H322M cells; type: functional
# HT-29 = assay: Growth inhibition of human HT-29 cells; type: functional
# SN12C = assay: Growth inhibition of human SN12C cells; type: functional
# HCT-15 = assay: Growth inhibition of human HCT15 cells; type: functional
# M14 = assay: Growth inhibition of human M14 cells; type: functional
# SF-539 = assay: Growth inhibition of human SF539 cells; type: functional
# SNB-19 = assay: Growth inhibition of human SNB19 cells; type: functional
# SW-620 = assay: Growth inhibition of human SW620 cells; type: functional
# [5] = Growth inhibition of human […] cells; type: functional
# LOX IMVI = assay: Growth inhibition of human LOXIMVI cells; type: functional
# TK-10 = assay: Growth inhibition of human TK10 cells; type: functional
# SNB-75 = assay: Growth inhibition of human SNB75 cells; type: functional
# ACHN = assay: Growth inhibition of human ACHN cells; type: functional
# U-251 = assay: Growth inhibition of human U251 cells; type: functional
# NCI-H23 = assay: Growth inhibition of human NCI-H23 cells; type: functional
# SK-OV-3 [6] = assay: Ratio of GI50 for human M14 cells to GI50 for human SK-OV-3 cells; type: functional
# CAKI-1 = assay: Growth inhibition of human Caki1 cells; type: functional
# HeLa [7] = assay: Effect on interphase microtubule organization in human HeLa cells at 1 uM; type: functional, cell-based
# How it was run: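 HeLa cells were grown in MEM/Earle's BSS with 10% FBS at 37 °C and 5% CO2, then treated 4 h with 1 μM compound or 0.1% DMSO carrier. Cells were fixed in 100% MeOH at −20 °C and blocked in PBS-5% BSA. They were stained overnight at 4 °C with mouse anti-tubulin and for DNA, then imaged by epifluorescence with structured illumination.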
# [8] = target: Kinesin-like protein KIF11 (Homo sapiens, UniProt P52732); assay: Inhibition of human recombinant microtubule-activated KSP motor domain ATPase activity after 10 mins by end-point assay
# Sequence of Kinesin-like protein KIF11 (P52732 whole entry, the tested form may be a part): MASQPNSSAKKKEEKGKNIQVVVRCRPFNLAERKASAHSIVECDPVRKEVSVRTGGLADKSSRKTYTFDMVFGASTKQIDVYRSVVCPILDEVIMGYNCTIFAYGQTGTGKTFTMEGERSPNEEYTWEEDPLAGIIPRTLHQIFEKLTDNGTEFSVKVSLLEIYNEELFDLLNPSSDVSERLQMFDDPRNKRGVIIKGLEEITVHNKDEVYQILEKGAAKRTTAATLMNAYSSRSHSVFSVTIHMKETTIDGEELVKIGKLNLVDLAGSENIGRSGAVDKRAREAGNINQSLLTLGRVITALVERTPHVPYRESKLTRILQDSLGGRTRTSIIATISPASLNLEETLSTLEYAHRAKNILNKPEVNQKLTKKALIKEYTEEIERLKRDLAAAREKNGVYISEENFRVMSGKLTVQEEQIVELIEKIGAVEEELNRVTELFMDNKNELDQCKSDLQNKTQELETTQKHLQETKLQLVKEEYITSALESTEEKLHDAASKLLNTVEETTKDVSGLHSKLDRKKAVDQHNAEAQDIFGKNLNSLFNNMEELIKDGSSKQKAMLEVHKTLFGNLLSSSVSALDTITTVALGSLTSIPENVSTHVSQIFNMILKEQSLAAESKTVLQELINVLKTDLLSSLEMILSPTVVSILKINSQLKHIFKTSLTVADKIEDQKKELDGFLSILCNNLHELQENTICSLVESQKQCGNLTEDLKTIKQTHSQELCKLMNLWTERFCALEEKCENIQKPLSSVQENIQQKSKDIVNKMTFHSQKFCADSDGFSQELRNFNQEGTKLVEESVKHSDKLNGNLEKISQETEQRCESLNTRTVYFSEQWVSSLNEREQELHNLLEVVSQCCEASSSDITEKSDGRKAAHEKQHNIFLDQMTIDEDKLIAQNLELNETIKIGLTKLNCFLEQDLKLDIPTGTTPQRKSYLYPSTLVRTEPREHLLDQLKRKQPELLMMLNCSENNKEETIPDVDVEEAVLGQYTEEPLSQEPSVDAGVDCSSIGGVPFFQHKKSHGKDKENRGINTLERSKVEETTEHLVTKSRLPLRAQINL
# HOP-62 = assay: Growth inhibition of human HOP62 cells; type: functional
# OVCAR-3 = assay: Growth inhibition of human OVCAR3 cells; type: functional
# K562 = assay: Growth inhibition of human K562 cells; type: functional
# SK-MEL-2 = assay: Growth inhibition of human SK-MEL-2 cells; type: functional
# HeLa [9] = assay: Inhibition of bipolar spindle formation in human HeLa cells at 1 uM; type: functional, cell-based
# How it was run: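 HeLa cells were grown in MEM with Earle's BSS, 10% FBS, sodium bicarbonate and pyruvate at 37°C in 5% CO2. They were exposed to compound in DMSO for 4 h, with 0.1% DMSO as carrier control. Cells were fixed in −20°C methanol and immunostained for tubulin, with DNA counterstained. Bipolar spindle formation was scored in 100 mitotic cells per condition.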
# CCRF-CEM = assay: Growth inhibition of human CCRF-CEM cells; type: functional
# UACC-257 = assay: Growth inhibition of human UACC257 cells; type: functional
# 786-0 = assay: Growth inhibition of human 786-0 cells; type: functional
# MOLT-4 = assay: Growth inhibition of human MOLT4 cells; type: functional
# COLO 205 = assay: Growth inhibition of human COLO205 cells; type: functional
# SF-295 = assay: Growth inhibition of human SF295 cells; type: functional
# EKVX = assay: Growth inhibition of human EKVX cells; type: functional
# A549 = assay: Growth inhibition of human A549 cells; type: functional
# HCT-116 = assay: Growth inhibition of human HCT116 cells; type: functional
# Malme-3M = assay: Growth inhibition of human MALME-3M cells; type: functional
# SR = assay: Growth inhibition of human SR cells; type: functional
# NCI-H522 = assay: Growth inhibition of human NCI-H522 cells; type: functional
# OVCAR-8 = assay: Growth inhibition of human OVCAR8 cells; type: functional
# IGROV-1 = assay: Growth inhibition of human IGROV1 cells; type: functional
# OVCAR-4 = assay: Growth inhibition of human OVCAR4 cells; type: functional
# SF-268 = assay: Growth inhibition of human SF268 cells; type: functional
compound,measurement,setting,value
N[C@@H](CSC(c1ccccc1)(c1ccccc1)c1ccccc1)C(=O)O [S-TRITYL-L-CYSTEINE],inhibition,[1],inactive
same,GI50,OVCAR-5,100000 nM
same,Activity,HeLa [2],Dose-dependent effect
same,EC50,[3],≥ 100000 nM
same,GI50,NCI-H226,100000 nM
same,GI50,SK-OV-3 [4],100000 nM
same,GI50,UO-31,100000 nM
CCOC(=O)C1=C(C)NC(=S)NC1c1cccc(O)c1 (configuration not stated) [MONASTROL],GI50,SK-MEL-28,79400 nM
same,GI50,UACC-62,39800 nM
same,GI50,SK-MEL-5,39800 nM
same,GI50,HCC 2998,39800 nM
same,GI50,HL-60(TB),25100 nM
same,GI50,NCI-H322M,39800 nM
same,GI50,HT-29,79400 nM
same,GI50,SN12C,39800 nM
same,GI50,HCT-15,39800 nM
same,GI50,M14,25100 nM
same,GI50,SF-539,50100 nM
same,GI50,SNB-19,79400 nM
same,GI50,OVCAR-5,79400 nM
same,GI50,SW-620,39800 nM
same,GI50,[5],31600 nM
same,GI50,LOX IMVI,79400 nM
same,GI50,TK-10,100000 nM
same,GI50,SNB-75,39800 nM
same,GI50,ACHN,79400 nM
same,GI50,UO-31,100000 nM
COc1ccc(C(SCCN)(c2ccccc2)c2ccccc2)cc1,GI50,U-251,50 nM
same,GI50,SK-MEL-28,640 nM
same,GI50,NCI-H23,510 nM
same,GI50,UACC-62,400 nM
same,RatioGI50,SK-OV-3 [6],1250
same,GI50,CAKI-1,190 nM
same,GI50,SK-MEL-5,50 nM
same,Activity,HeLa [7],inactive
same,GI50,HCC 2998,240 nM
same,IC50,[8],136 nM
same,GI50,HOP-62,660 nM
same,GI50,NCI-H322M,60 nM
same,GI50,OVCAR-3,150 nM
same,inhibition,[1],inactive
same,GI50,K562,40 nM
same,GI50,SK-MEL-2,60 nM
same,GI50,HT-29,350 nM
same,GI50,SN12C,130 nM
same,GI50,HCT-15,50 nM
same,inhibition,HeLa [9],Active
same,GI50,M14,30 nM
same,GI50,SF-539,250 nM
same,GI50,SNB-19,340 nM
same,GI50,OVCAR-5,570 nM
same,GI50,SW-620,70 nM
same,GI50,[5],310 nM
same,GI50,CCRF-CEM,160 nM
same,GI50,UACC-257,700 nM
same,GI50,786-0,400 nM
same,GI50,MOLT-4,500 nM
same,GI50,LOX IMVI,500 nM
same,GI50,TK-10,1560 nM
same,GI50,COLO 205,210 nM
same,GI50,SF-295,180 nM
same,GI50,EKVX,390 nM
same,GI50,A549,100 nM
same,GI50,NCI-H226,1740 nM
same,GI50,HCT-116,40 nM
same,GI50,Malme-3M,220 nM
same,GI50,SR,130 nM
same,GI50,NCI-H522,40 nM
same,GI50,OVCAR-8,120 nM
same,GI50,IGROV-1,150 nM
same,GI50,SK-OV-3 [4],80 nM
same,GI50,SNB-75,600 nM
same,GI50,OVCAR-4,1400 nM
same,GI50,ACHN,690 nM
same,GI50,UO-31,500 nM
same,GI50,SF-268,150 nM
COc1ccc(C(SC[C@@H](N)C(=O)O)(c2ccccc2)c2ccccc2)cc1,inhibition,[1],inactive

# Source: ChEMBL document CHEMBL1817631, “Synthesis and characterization of tritylthioethanamine derivatives with potent KSP inhibitory activity” (Bioorg Med Chem, 2011)
